Rows were chosen to be rich in hits. Some 4% of all compounds tested hit in one or more screens of this group.
FGF22 binding: binders of recombinant human FGF22 by thermal shift | Q9HCT0 | SYPRO orange fluorescence; percent of sucrose octasulfate shift, DMSO zero | activity (Tm shift, normalised), % at 9.99 µM | 340,000 compounds, 1.5% hits | AID 651658;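 active = mean Tm shift, scaled 0 neutral to 100 positive control, at about 1.3% or above, every replicate too, limit read from the data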
FN deposit inh: fibronectin deposition inhibition; AH1F fibroblasts, Alexa488-fibronectin deposition fluorescence, overnight; 350,000 compounds, 0.086% hits; inhibition, % at 12.6 µM; AID 743247;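 active = mean inhibition across replicates of 30% or more, regardless of how many single replicates reach that level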;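 note: positive control wells lacked labelled fibronectin entirely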
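Assay system: AH1F fibroblasts assembling fluorescent fibronectin matrix; Amount: 10000 AH1F cells per well; Buffer or medium: DMEM, 2% serum; Probe or stimulus: Alexa488-fibronectin, 24 nM final in well; Doses: single compound dose, delivered by pin transfer; Incubation: 1 h adhesion, overnight exposure; Measured by: fluorescence 485/525 nm; Read-out: fibronectin deposition inhibition.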
SIRT5 inh: blocks human SIRT5 desuccinylation of peptide. Q9NXA8. Purified SirT5, succinyl-peptide AMC, trypsin-coupled fluorescence. inhibition, % at 15 µM. 330,000 compounds, 1.1% hits. AID 652115; in the data active = inhibition above about 15%
rRNA inh HTS: selective bacterial rRNA inhibition in E. coli. E. coli WT GFP vs humanized-ribosome RFP mutants, fluorescence, 24 h; hits give low values; DMSO median 0, no signal -100. GFP signal change (wild-type ribosome), % (concentration not given with the values). 350,000 compounds, 1.6% hits;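 active = significant combined selectivity score with lowered wild-type GFP, culture density cut under 30%, mutant RFP and density less affected; inactive = any of these conditions unmet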
E-selectin induc: E-selectin induction on HUVECs; HUVEC E-selectin immunofluorescence imaging; normalized: neutral wells 0, TNF-alpha wells 100; activation, % at 7.58 µM; 260,000 compounds, 0.37% hits; AID 686992;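 active = mean E-selectin-positive cell signal at least 10% of the positive control, reached in at least 60% of replicates, without over 20% cell loss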
Target sequence (P16581 whole entry, looked up): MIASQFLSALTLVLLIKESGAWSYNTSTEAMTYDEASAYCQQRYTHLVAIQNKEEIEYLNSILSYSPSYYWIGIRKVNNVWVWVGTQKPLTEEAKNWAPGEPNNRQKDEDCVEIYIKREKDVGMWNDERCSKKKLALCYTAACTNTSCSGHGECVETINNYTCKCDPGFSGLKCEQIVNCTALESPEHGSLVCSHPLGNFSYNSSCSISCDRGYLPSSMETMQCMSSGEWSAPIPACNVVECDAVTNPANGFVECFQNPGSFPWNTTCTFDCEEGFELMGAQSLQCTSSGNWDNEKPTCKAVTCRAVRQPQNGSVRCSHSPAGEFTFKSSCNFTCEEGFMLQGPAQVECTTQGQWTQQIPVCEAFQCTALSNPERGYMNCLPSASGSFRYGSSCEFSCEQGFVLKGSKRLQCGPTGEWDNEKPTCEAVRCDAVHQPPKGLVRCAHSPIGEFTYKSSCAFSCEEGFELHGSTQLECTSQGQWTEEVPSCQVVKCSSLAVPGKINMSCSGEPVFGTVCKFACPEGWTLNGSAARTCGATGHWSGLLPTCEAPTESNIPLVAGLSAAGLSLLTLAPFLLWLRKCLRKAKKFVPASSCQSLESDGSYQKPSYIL
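Assay system: HUVEC primary endothelial cells. Input: 3,000 HUVEC seeded per well. Doses: one compound dose added by pin transfer. Read-out basis: % PE-positive cells. Benchmarks: TNF-alpha high, DMSO low. Detection: immunofluorescence imaging. Buffer or medium: EGM-2, gelatin.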
Statin myotox sup: suppressors of simvastatin-induced myotoxicity in C2C12 myotubes. rescue of ATP level, % at 7.49 µM. 330,000 compounds, 0.78% hits. ATP luminescence, 48 h; scaled: DMSO 0, geranylgeraniol control 100;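 active = mean ATP rescue above about 67%, or every replicate alone reaching that limit, limit read from the data, passing the limit was not always enough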;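 note: myotubes were challenged with 10 µM simvastatin during compound exposure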
Numbers without * were called inactive; nt = no result shown.

SMILES | FGF22 binding | FN deposit inh | SIRT5 inh | rRNA inh HTS | E-selectin induc | Statin myotox sup
COc1ccc2c3c([nH]c2c1)[C@@H](CO)N(C(=O)c1ccccc1)CC31CCN(C)CC1 | 0 | nt | 4 | 2 | 0 | nt
Cc1ccc(C2C=C(c3ccccc3OC(F)F)Nc3ncnn32)cc1 (centres undefined) | nt | nt | nt | nt | nt | 107*
COc1ccccc1-c1nnc(C2CCN(S(=O)(=O)c3cccc([N+](=O)[O-])c3)CC2)o1 | 0 | -20 | 3 | -22* | nt | 0
Cc1cc(C)nc(NC(=NCCc2c[nH]c3ccccc23)NC(=O)c2ccco2)n1 | nt | nt | nt | nt | nt | 128*
COc1ccc(COC[C@]23NC(=S)N(C(=O)c4ccccc4)[C@H](c4ccccc4O2)[C@H]3CO[Si](C)(C)C(C)(C)C)cc1 | 1 | nt | 7 | nt | nt | nt
O=C(Cc1cccnc1)N1CC[C@H]2[C@H](CO)Nc3ccc(C#Cc4cccc(F)c4)cc3[C@H]21 | nt | 4 | 1 | 5 | 1 | nt
O=C(O)CC(NC(=O)C12CC3CC(CC(C3)C1)C2)c1ccc2c(c1)OCO2 (centres undefined) | 43* | -7 | 0 | 13 | nt | nt
COc1ccccc1C(=O)NC(=O)CSc1ccc(C)c(C)c1 | 43* | 0 | nt | nt | 1 | nt
C[C@H]1CN([C@@H](C)CO)C(=O)Cc2cc(NC(=O)CCCN(C)C)ccc2O[C@@H]1CN(C)C(=O)Nc1ccc2c(c1)OCO2 | 0 | nt | 7 | 1 | nt | 20
Cc1nc2c(-c3ccc(F)cc3)c(C)[nH]n2c(=O)c1Cl | 0 | -3 | 12 | -23* | nt | 1
COC(=O)C1=CN(Cc2ccc(OC)cc2)C=C(C(=O)OC)C1c1ccsc1 | 0 | 3 | -23 | -22* | 0 | nt
COCC#Cc1cnc2c(c1)C(=O)N([C@H](C)CO)C[C@H](C)[C@@H](CN(C)C(=O)c1cccnc1)O2 | 0 | -30 | -5 | 6 | 0 | 12
COc1ccc(NC(=O)N(C)C[C@H]2Oc3ccc(N(C)C)cc3CC(=O)N([C@H](C)CO)C[C@@H]2C)cc1 | 0 | nt | -6 | -3 | 327* | -13
Fc1ccc(C2=Nn3c(nnc3-c3n[nH]c4c3CCC4)SC2)cc1 | nt | nt | nt | nt | nt | 114*
O=C(CN1c2ccccc2Sc2ccccc21)N/N=C/c1ccc([N+](=O)[O-])cc1 | 0 | -4 | 0 | -24* | 0 | nt
CC(C)=CCN1CCN(Cc2nc(-c3ccc(F)cc3)cs2)CC1CCO (centres undefined) | 0 | -5 | -6 | 0 | 0 | -3
COC(=O)C[C@H]1CC[C@@H]2[C@H](COC[C@H](O)CN2C(=O)Nc2ccccc2OC)O1 | 0 | -7 | 0 | 4 | 0 | 11
Cc1noc(C)c1NC(=O)Nc1cccc2c1O[C@@H](CN(C)S(=O)(=O)c1ccccc1)[C@H](C)CN([C@@H](C)CO)C2=O | nt | nt | nt | 1 | 0 | 3
CCCCSc1nnc(-c2ccccc2NC(C)=O)c(=O)[nH]1 | 43* | 3 | -3 | 1 | nt | nt
O=C(C[n+]1ccccc1)N/N=C/c1ccccc1[N+](=O)[O-] | 43* | -13 | 0 | 8 | 2 | nt
O=S(=O)(NCc1ccc2c(c1)OCO2)c1ccccc1F | 0 | 1 | 22* | -1 | nt | -2
CC(C)(C)NC(=O)NC(=O)CN1CCN(C(c2ccccc2)c2ccccc2)CC1 | 43* | 6 | 3 | -23 | 0 | nt
OCCN1CCN(CC(O)COC(c2ccc(F)cc2)c2ccc(F)cc2)CC1 (centres undefined) | 0 | 3 | -1 | -4 | 0 | -2
Cc1nc(Cc2nnc(SCC(=O)N3c4ccccc4NC(=O)C3(C)C)o2)cs1 | 43* | 6 | nt | 3 | 0 | -5
O=C(O)c1ccc(NC2=C(Cl)C(=O)c3ccccc3C2=O)cc1 | 0 | 1 | 3 | -20 | 0 | -236
SMILES | FGF22 binding | FN deposit inh | SIRT5 inh | rRNA inh HTS | E-selectin induc | Statin myotox sup
O=Cc1[nH]c2ccccc2c1N(C(=O)CCl)c1ccc([N+](=O)[O-])cc1 | 0 | 2 | 1 | -55* | nt | nt
Cc1noc(C)c1NC(=O)N(C)C[C@@H]1Oc2ccc(NS(=O)(=O)c3c(C)noc3C)cc2C(=O)N([C@H](C)CO)C[C@@H]1C | nt | nt | nt | 1 | -9 | nt
C[C@@H]1CCCCO[C@H](CN(C)S(=O)(=O)c2ccc(F)cc2)[C@H](C)CN([C@H](C)CO)C(=O)c2cc(NS(=O)(=O)c3ccc(Cl)cc3)ccc2O1 | nt | -3 | 10 | 0 | 0 | nt
C[C@H](CO)N1C[C@H](C)[C@H](CN(C)Cc2ccncc2)Oc2ccc(NS(C)(=O)=O)cc2C1=O | 0 | nt | -1 | 1 | -7 | 1
C[C@@H]1CN([C@@H](C)CO)C(=O)c2cc(NC(=O)c3ccncc3)ccc2O[C@@H](C)CCCCO[C@@H]1CN(C)C | 0 | nt | 2 | -1 | 0 | 17
COc1ccc(O)c(/C=N/NC(=O)c2c(C)nnn2-c2nonc2N)c1 | 1 | 3 | 0 | 2 | nt | nt
O=C(CSc1nc2c(cnn2-c2ccc(F)cc2)c(=O)[nH]1)N1CCOCC1 | nt | 9 | nt | nt | nt | -3
COc1ccc(CN(C)C[C@H]2Oc3ccc(NC(=O)C4CCCCC4)cc3CC(=O)N([C@@H](C)CO)C[C@@H]2C)cc1 | 0 | nt | 17* | -3 | nt | 6
C[C@@H]1CCCCO[C@@H](CN(C)CC2CCCCC2)[C@H](C)CN([C@H](C)CO)C(=O)c2cc(NC(=O)CCCCCC(=O)Nc3ccccc3N)ccc2O1 | 0 | nt | 20* | 2 | 0 | nt
C[C@@H]1CN([C@H](C)CO)C(=O)c2cc(C3=CCCCC3)cnc2O[C@H]1CN(C)C(=O)c1ccccn1 | 0 | -9 | 4 | -1 | 0 | -7
Cc1sc2ncnc(Sc3ccccc3C(=O)O)c2c1C | 0 | -1 | 2 | -24* | 0 | nt
COc1ccc(NC(=O)N(C)C[C@@H]2Oc3ccc(NC(=O)C4CCCCC4)cc3CC(=O)N([C@H](C)CO)C[C@H]2C)cc1 | 0 | 0 | -1 | 1 | 0 | 0
O=C(C[C@H]1C[C@@H]2c3cc(NC(=O)Nc4ccc(C(F)(F)F)cc4)ccc3O[C@@H]2[C@@H](CO)O1)NCc1ccc2c(c1)OCO2 | 1 | -23 | 25* | -5 | -1 | 7
C[C@@H]1CN([C@H](C)CO)C(=O)c2cc(C3=CCCCC3)cnc2O[C@@H]1CN(C)C(=O)c1ccccn1 | 0 | -4 | 6 | 0 | 0 | 106*
CCOC(=O)C1(CCOC)CCN(Cc2nc(-c3cccs3)oc2C)CC1 | 0 | -16 | -1 | 5 | nt | 86*

High-throughput results as filed in PubChem BioAssay.
